Measured values: ChEMBL document CHEMBL1140345, “Conformational constraint in oxazolidinone antibacterials. Synthesis and structure-activity studies of (azabicyclo[3.1.0]hexylphenyl)oxazolidinones” (2005)
Values after ≈ are worked out from the molar mass of the structure shown.

Legend:
[1] = tested on: Staphylococcus aureus; assay: Minimum inhibitory concentration against methicillin-susceptible Staphylococcus aureus UC9213; format: functional
Summary of the method: (§1)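 MIC determined by standard broth microdilution following the NCCLS M7-A4 approved standard for dilution susceptibility testing of aerobically growing bacteria.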

[2] = tested on: Staphylococcus aureus; assay: Minimum inhibitory concentration against methicillin, ciprofloxacin, rifampin, imipenem-resistant Staphylococcus aureus UC12673; format: functional; summary of the method: as §1
[3] = tested on: Enterococcus faecalis; assay: Minimum inhibitory concentration against Enterococcus faecalis UC9217; format: functional
Summary of the method: (§2)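 Broth microdilution MIC following the NCCLS M7-A4 approved standard for dilution susceptibility testing of aerobically growing bacteria. The method is taken as accurate to within one dilution.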

[4] = tested on: Streptococcus pneumoniae; assay: Minimum inhibitory concentration against penicillin-susceptible Streptococcus pneumoniae UC9912; format: functional; summary of the method: as §2
[5] = tested on: Staphylococcus epidermidis; assay: Minimum inhibitory concentration against methicillin-resistant Staphylococcus epidermidis UC12084
[6] = tested on: Haemophilus influenzae; assay: Minimum inhibitory concentration against ampicillin-reisitant Haemophilus influenzae UC30063; format: functional; summary of the method: as §2
[7] = tested on: Escherichia coli; assay: Minimum inhibitory concentration against Escherichia coli UC6674; format: functional; summary of the method: as §2
[8] = tested on: Haemophilus influenzae; assay: Minimum inhibitory concentration against ampicillin-reisitant Haemophilus influenzae UC30063; Range is from 4-8 ug/mL; format: functional; summary of the method: as §2
[9] = tested on: Staphylococcus epidermidis; assay: Minimum inhibitory concentration against methicillin-resistant Staphylococcus epidermidis UC12084; Range is from 0.5-1 ug/mL
[10] = tested on: Staphylococcus aureus; assay: Minimum inhibitory concentration against methicillin, ciprofloxacin, rifampin, imipenem-resistant Staphylococcus aureus UC12673; Range is 2-4 ug/mL; format: functional; summary of the method: as §1
[11] = tested on: Staphylococcus aureus; assay: Minimum inhibitory concentration against methicillin-susceptible Staphylococcus aureus UC9213; Range is 2-4 ug/mL; format: functional; summary of the method: as §1
[12] = tested on: Streptococcus pneumoniae; assay: Minimum inhibitory concentration against penicillin-susceptible Streptococcus pneumoniae UC9912; Range is 0.5-1 ug/mL; format: functional; summary of the method: as §2
[13] = tested on: Haemophilus influenzae; assay: Minimum inhibitory concentration against ampicillin-reisitant Haemophilus influenzae UC30063; Range is 8-16 ug/mL; format: functional; summary of the method: as §1
[14] = tested on: Staphylococcus epidermidis; assay: Minimum inhibitory concentration against methicillin-resistant Staphylococcus epidermidis UC12084; Range is 0.5-1 ug/mL
[15] = tested on: Staphylococcus epidermidis; assay: Minimum inhibitory concentration against methicillin-resistant Staphylococcus epidermidis UC12084; Range is 1-2 ug/mL
[16] = tested on: Streptococcus pneumoniae; assay: Minimum inhibitory concentration against penicillin-susceptible Streptococcus pneumoniae UC9912; Range is 1-2 ug/mL; format: functional; summary of the method: as §2
[17] = Streptococcus pneumoniae, read-out: MIC
[18] = Haemophilus influenzae, read-out: MIC

`CC(=O)NC[C@H]1CN(c2cc(F)c(N3C[C@@H]4[C@@H](N)[C@@H]4C3)c(F)c2)C(=O)O1` (stereo in doubt) gave an MIC [1] of 8 µg/mL (≈ 21.8 µM), an MIC [2] of 4 µg/mL (≈ 10.9 µM) and an MIC [3] of 4 µg/mL (≈ 10.9 µM). The MIC [4] was 1 µg/mL (≈ 2.73 µM), the MIC [5] was 1 µg/mL (≈ 2.73 µM) and the MIC [6] was 32 µg/mL (≈ 87.3 µM). It also gave an MIC [7] greater than 64 µg/mL.
`CC(=O)NC[C@H]1CN(c2cc(F)c(N3C[C@@H]4[C@H](C3)[C@H]4C(=O)O)c(F)c2)C(=O)O1` gave an MIC [1] of 2 µg/mL (≈ 5.06 µM), an MIC [2] of 1 µg/mL (≈ 2.53 µM) and an MIC [8] of 8 µg/mL (≈ 20.2 µM). The MIC [3] was 1 µg/mL (≈ 2.53 µM), the MIC [4, 17] was 1 µg/mL (≈ 2.53 µM) and the MIC [7] was greater than 64 µg/mL. The MIC [9] was 1 µg/mL (≈ 2.53 µM).
`CC(=O)NC[C@H]1CN(c2cc(F)c(N3C[C@@H]4[C@H](C3)[C@H]4NS(C)(=O)=O)c(F)c2)C(=O)O1` showed an MIC [1] of 4 µg/mL (≈ 9 µM), an MIC [2] of 4 µg/mL (≈ 9 µM) and an MIC [3] of 2 µg/mL (≈ 4.5 µM). The MIC [4, 17] was 1 µg/mL (≈ 2.25 µM), the MIC [5] was 1 µg/mL (≈ 2.25 µM) and the MIC [6, 18] was 32 µg/mL (≈ 72 µM). For the same compound, the MIC [7] was greater than 64 µg/mL.
For `CNC(=O)[C@H]1[C@@H]2CN(c3c(F)cc(N4C[C@H](CNC(C)=O)OC4=O)cc3F)C[C@@H]21`, the MIC [1] was 2 µg/mL (≈ 4.9 µM), the MIC [2] was 2 µg/mL (≈ 4.9 µM) and the MIC [3] was 1 µg/mL (≈ 2.45 µM). It also gave an MIC [4, 17] of 0.5 µg/mL (≈ 1.22 µM), an MIC [5] of 1 µg/mL (≈ 2.45 µM) and an MIC [6, 18] of 16 µg/mL (≈ 39.2 µM). It also gave an MIC [7] greater than 64 µg/mL.
Work on `N[C@@H]1[C@H]2CN(c3c(F)cc(N4C[C@H](CNC(=O)C(Cl)Cl)OC4=O)cc3F)C[C@@H]12` yielded an MIC [1] of 4 µg/mL (≈ 9.19 µM), an MIC [2] of 2 µg/mL (≈ 4.59 µM) and an MIC [3] of 2 µg/mL (≈ 4.59 µM). It also gave an MIC [4, 17] of 0.5 µg/mL (≈ 1.15 µM), an MIC [5] of 2 µg/mL (≈ 4.59 µM) and an MIC [6, 18] of 4 µg/mL (≈ 9.19 µM).
Compound `CC(=O)NC[C@H]1CN(c2cc(F)c(N3C[C@@H]4[C@H](C3)[C@H]4C(=O)NCc3ccccn3)c(F)c2)C(=O)O1` has an MIC [1] of 4 µg/mL (≈ 8.24 µM), an MIC [2] of 4 µg/mL (≈ 8.24 µM) and an MIC [3] of 1 µg/mL (≈ 2.06 µM). For the same compound, the MIC [4, 17] was 0.5 µg/mL (≈ 1.03 µM), the MIC [5] was 1 µg/mL (≈ 2.06 µM) and the MIC [6, 18] was greater than 64 µg/mL.
With `CC(=O)NC[C@H]1CN(c2cc(F)c(N3C[C@@H]4[C@H](C3)[C@H]4C(=O)Nc3ccc4c(c3)OCO4)c(F)c2)C(=O)O1` the MIC [1] was 1 µg/mL (≈ 1.94 µM), the MIC [2] was 1 µg/mL (≈ 1.94 µM) and the MIC [3] was 1 µg/mL (≈ 1.94 µM). The MIC [4, 17] was 0.5 µg/mL (≈ 0.972 µM), the MIC [5] was 0.5 µg/mL (≈ 0.972 µM) and the MIC [6, 18] was greater than 64 µg/mL.
For `CC(=O)NC[C@H]1CN(c2cc(F)c(N3C[C@@H]4[C@H](C3)[C@H]4C(=O)NOCc3ccccc3)c(F)c2)C(=O)O1`, the MIC [1] was 4 µg/mL (≈ 7.99 µM), the MIC [2] was 2 µg/mL (≈ 4 µM) and the MIC [3] was 2 µg/mL (≈ 4 µM). The MIC [4, 17] was 1 µg/mL (≈ 2 µM), the MIC [5] was 1 µg/mL (≈ 2 µM) and the MIC [6, 18] was greater than 64 µg/mL. For the same compound, the MIC [7] was greater than 64 µg/mL.
In the case of `CC(=O)NC[C@H]1CN(c2cc(F)c(N3C[C@@H]4[C@H](C3)[C@H]4NC=O)c(F)c2)C(=O)O1`, the MIC [10] is reported as 4 µg/mL (≈ 10.1 µM), the MIC [3] is reported as 2 µg/mL (≈ 5.07 µM) and the MIC [11] is reported as 4 µg/mL (≈ 10.1 µM). The MIC [5] was 1 µg/mL (≈ 2.54 µM), the MIC [6, 18] was 32 µg/mL (≈ 81.1 µM) and the MIC [12] was 1 µg/mL (≈ 2.54 µM). For the same compound, the MIC [7] was greater than 64 µg/mL.
Work on `O=C(NC[C@H]1CN(c2cc(F)c(N3C[C@@H]4[C@H](C3)[C@H]4C(=O)O)c(F)c2)C(=O)O1)C(F)F` yielded an MIC [1] of 1 µg/mL (≈ 2.32 µM), an MIC [2] of 0.5 µg/mL (≈ 1.16 µM) and an MIC [3] of 0.5 µg/mL (≈ 1.16 µM). It also gave an MIC [4, 17] of 1 µg/mL (≈ 2.32 µM), an MIC [5] of 0.5 µg/mL (≈ 1.16 µM) and an MIC [6, 18] of 4 µg/mL (≈ 9.27 µM).
With `CC(=O)NC[C@H]1CN(c2ccc(N3C[C@@H]4[C@@H](N)[C@@H]4C3)c(F)c2)C(=O)O1` the MIC [2] was 4 µg/mL (≈ 11.5 µM), the MIC [13] was 16 µg/mL (≈ 45.9 µM) and the MIC [3] was 4 µg/mL (≈ 11.5 µM). The MIC [4, 17] was 1 µg/mL (≈ 2.87 µM), the MIC [11] was 4 µg/mL (≈ 11.5 µM) and the MIC [14] was 1 µg/mL (≈ 2.87 µM). The MIC [7] was 32 µg/mL (≈ 91.9 µM).
In the case of `CC(=O)NC[C@H]1CN(c2cc(F)c(N3C[C@@H]4[C@H](C3)[C@H]4C(=O)Nc3nccs3)c(F)c2)C(=O)O1`, the MIC [1] is reported as 2 µg/mL (≈ 4.19 µM), the MIC [2] is reported as 1 µg/mL (≈ 2.09 µM) and the MIC [3] is reported as 0.5 µg/mL (≈ 1.05 µM). For the same compound, the MIC [4, 17] was 0.13 µg/mL (≈ 0.272 µM), the MIC [5] was 0.25 µg/mL (≈ 0.524 µM) and the MIC [6, 18] was greater than 64 µg/mL.
For `CCC(=O)NC[C@H]1CN(c2cc(F)c(N3C[C@@H]4[C@H](C3)[C@H]4C(=O)O)c(F)c2)C(=O)O1`, the MIC [1] was 2 µg/mL (≈ 4.89 µM), the MIC [2] was 1 µg/mL (≈ 2.44 µM) and the MIC [15] was 2 µg/mL (≈ 4.89 µM). The MIC [3] was 1 µg/mL (≈ 2.44 µM), the MIC [16] was 2 µg/mL (≈ 4.89 µM) and the MIC [6, 18] was 8 µg/mL (≈ 19.5 µM).
In the case of `CC(=O)NC[C@H]1CN(c2cc(F)c(N3C[C@@H]4[C@H](C3)[C@H]4C(=O)N(C)C)c(F)c2)C(=O)O1`, the MIC [1] is reported as 4 µg/mL (≈ 9.47 µM), the MIC [2] is reported as 4 µg/mL (≈ 9.47 µM) and the MIC [3] is reported as 4 µg/mL (≈ 9.47 µM). For the same compound, the MIC [4, 17] was 2 µg/mL (≈ 4.73 µM), the MIC [5] was 2 µg/mL (≈ 4.73 µM) and the MIC [6, 18] was 64 µg/mL (≈ 152 µM). The MIC [7] was greater than 64 µg/mL.
`CC(=O)NC[C@H]1CN(c2ccc(N3C[C@@H]4[C@H](C3)[C@H]4C(=O)O)c(F)c2)C(=O)O1` gave an MIC [1] of 8 µg/mL (≈ 21.2 µM), an MIC [2] of 4 µg/mL (≈ 10.6 µM) and an MIC [3] of 4 µg/mL (≈ 10.6 µM). For the same compound, the MIC [4, 17] was 4 µg/mL (≈ 10.6 µM), the MIC [5] was 2 µg/mL (≈ 5.3 µM) and the MIC [6, 18] was 16 µg/mL (≈ 42.4 µM). The MIC [7] was greater than 64 µg/mL.
